Test results as given in ChEMBL document CHEMBL3616466, “Pyrazolo[3,4-h]quinolines promising photosensitizing agents in the treatment of cancer” (Eur J Med Chem, 2015).

How the values were obtained:
Type in all cases: functional
MCF7 [1] = experiment: Cytotoxicity against human MCF7 cells assessed as growth inhibition after 72 hrs by MTT assay; conditions: MCF7, 72 h
Outline: (§1)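 Cells (5 × 10³ per well) pre-incubated 24 h at 37 °C, 5% CO₂, then exposed in the dark to serial concentrations diluted from DMSO stock into complete medium for 72 h at 37 °C. Viability read by MTT; GI50 derived. LoVo in Ham's F-12, MCF-7 and A-549 in DMEM, all with 10% FBS and penicillin/streptomycin.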

Jurkat [2] = experiment: Cytotoxicity against human Jurkat cells assessed as growth inhibition after 72 hrs by MTT assay
MCF7 [3] = experiment: Photocytotoxicity against human MCF7 cells assessed as growth inhibition at 3.75 J/cm'2 irradiation for 30 mins followed by drug treated for 72 hrs by MTT assay; conditions: MCF7, light or radiation study
Outline: (§2)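 Cells seeded at 5 × 10³ per well and pre-incubated 24 h. Drug dilutions in HBSS (pH 7.2, from DMSO stock) added for 30 min at 37 °C, then UV-A irradiation at the stated dose. Drug solution then replaced with culture medium and plates incubated 72 h. Viability by MTT; GI50 from concentration series.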

A549 [4] = experiment: Photocytotoxicity against human A549 cells assessed as growth inhibition at 2.5 J/cm'2 irradiation for 30 mins followed by drug treated for 72 hrs by MTT assay; conditions: A549, light or radiation study; outline: as §2
LoVo [5] = experiment: Photocytotoxicity against human LoVo cells assessed as growth inhibition at 3.75 J/cm'2 irradiation for 30 mins followed by drug treated for 72 hrs by MTT assay; conditions: light or radiation study; outline: as §2
Jurkat [6] = experiment: Photocytotoxicity against human Jurkat cells assessed as growth inhibition at 2.5 J/cm'2 irradiation for 30 mins followed by drug treated for 72 hrs by MTT assay; conditions: light or radiation study; outline: as §2
Jurkat [7] = experiment: Photocytotoxicity against human Jurkat cells assessed as growth inhibition at 1.25 J/cm'2 irradiation for 30 mins followed by drug treated for 72 hrs by MTT assay; conditions: light or radiation study; outline: as §2
A549 [8] = experiment: Photocytotoxicity against human A549 cells assessed as growth inhibition at 3.75 J/cm'2 irradiation for 30 mins followed by drug treated for 72 hrs by MTT assay; conditions: A549, light or radiation study; outline: as §2
MCF7 [9] = experiment: Photocytotoxicity against human MCF7 cells assessed as growth inhibition at 2.5 J/cm'2 irradiation for 30 mins followed by drug treated for 72 hrs by MTT assay; conditions: MCF7, light or radiation study; outline: as §2
LoVo [10] = experiment: Photocytotoxicity against human LoVo cells assessed as growth inhibition at 2.5 J/cm'2 irradiation for 30 mins followed by drug treated for 72 hrs by MTT assay; conditions: light or radiation study; outline: as §2
HL-60 [11] = experiment: Cytotoxicity against human HL60 cells assessed as growth inhibition after 72 hrs by MTT assay; conditions: HL-60, 72 h
HL-60 [12] = experiment: Photocytotoxicity against human HL60 cells assessed as growth inhibition at 2.5 J/cm'2 irradiation for 30 mins followed by drug treated for 72 hrs by MTT assay; conditions: HL-60, light or radiation study; outline: as §2
A549 [13] = experiment: Cytotoxicity against human A549 cells assessed as growth inhibition after 72 hrs by MTT assay; conditions: A549, 72 h; outline: as §1
LoVo [14] = experiment: Cytotoxicity against human LoVo cells assessed as growth inhibition after 72 hrs by MTT assay; outline: as §1
HL-60 [15] = experiment: Photocytotoxicity against human HL60 cells assessed as growth inhibition at 1.25 J/cm'2 irradiation for 30 mins followed by drug treated for 72 hrs by MTT assay; conditions: HL-60, light or radiation study; outline: as §2

SMILES	GI50 (MCF7 [1]) [µM]	GI50 (Jurkat [2]) [µM]	GI50 (MCF7 [3]) [µM]	GI50 (A549 [4]) [µM]	GI50 (LoVo [5]) [µM]	GI50 (Jurkat [6]) [µM]	GI50 (Jurkat [7]) [µM]	GI50 (A549 [8]) [µM]	GI50 (MCF7 [9]) [µM]	GI50 (LoVo [10]) [µM]	GI50 (HL-60 [11]) [µM]	GI50 (HL-60 [12]) [µM]	GI50 (A549 [13]) [µM]	GI50 (LoVo [14]) [µM]	GI50 (HL-60 [15]) [µM]
CCOC(=O)c1cc2c([nH]c1=O)-c1cnn(-c3ccc(Cl)cc3)c1CC2	6.38	> 20	9.85	> 20	> 20	> 20	> 20	> 20	7.32	> 20	> 20	> 20	5	> 20	> 20
Cn1c2c(cc(S(=O)(=O)c3ccccc3)c1=O)CCc1c-2cnn1-c1ccc(Cl)cc1			> 20	> 20	11.1	3.01	> 20	> 20	> 20	> 20		2.88			> 20
COc1nc2c(cc1S(=O)(=O)c1ccccc1)CCc1c-2cnn1-c1cccc(Cl)c1	> 20	13.2	2.52	13.3	2.99	1.34	1.95	6.61	5.15	9.84	> 20	0.53	> 20	> 20	3.42
COc1nc2c(ccc3c2cnn3-c2ccc(Cl)cc2)cc1S(=O)(=O)c1ccccc1	7.51	> 20	3.23	3.09	0.71	0.96	4.23	0.75	5.36	1.43	> 20	1.2	4.6	> 20	2.16
Cn1c2c(cc(S(=O)(=O)c3ccccc3)c1=O)CCc1c-2cnn1-c1ccccc1			> 20	> 20	> 20	6.99	> 20	> 20	> 20	> 20		> 20			> 20
CCOC(=O)c1cc2c(n(C)c1=O)-c1cnn(-c3ccc(Cl)cc3)c1CC2			> 20	> 20	> 20	> 20	> 20	> 20	> 20	> 20		7.67			> 20
COc1nc2c(cc1S(=O)(=O)c1ccccc1)CCc1c-2cnn1-c1ccccc1Cl	> 20	9.8	1.59	14.3	1.78	0.9	1.93	4.8	3.13	5.73	7.17	0.81	> 20	> 20	3.78
COc1nc2c(cc1S(=O)(=O)c1ccccc1)CCc1c-2cnn1Cc1ccccc1	> 20	8.43	3.05	10.4	1.41	1.4	2.48	5.74	4	5.32	6.1	1.3	> 20	> 20	3.83
COc1ccc(-n2ncc3c2CCc2cc(S(=O)(=O)c4ccccc4)c(=O)n(Cc4ccccc4)c2-3)cc1			> 20	> 20	4.12	> 20	> 20	> 20	> 20	> 20		> 20			> 20
Cn1c2c(cc(S(=O)(=O)c3ccccc3)c1=O)CCc1c-2cnn1-c1ccccc1Cl			12.6	> 20	13.1	5.21	> 20	13	> 20	> 20		4.82			11.5
O=c1[nH]c2c(cc1S(=O)(=O)c1ccccc1)CCc1c-2cnn1-c1ccc(Cl)cc1	11.2	> 20									> 20		6.25	> 20	
O=c1ccc2ccc3occc3c2o1 [ANGELICIN]			1.5		1.11	1			4.42	4		1.2			
